Test results from ChEMBL document CHEMBL1148512, “Fluorophor-labeled spermidine derivatives as fluorescent markers in optical tumor imaging” (Bioorg Med Chem Lett, 2006).
Active and inactive are the calls of the source. The rule behind the calls is not given here.

How the values were obtained:
[1] = system: B16; test: Cellular uptake in mouse B16 cells; format: ADME, cell-based
Method in brief: (§1)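 Cultured tumour cells grown on coverslips, incubated with 50 µM dye conjugate for 1, 4 and 24 h, then imaged by confocal laser scanning microscopy. Parallel incubations were run with benzyl viologen, a polyamine uptake inhibitor. B16 cells were also co-cultured with 3T3YMT-MP non-tumour cells, which express yellow fluorescent protein in mitochondria. Unlabelled cells served as reference.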

[2] = system: MH3924A; test: Cellular uptake in rat MH3924A cells; format: ADME, cell-based; method in brief: as §1
[3] = system: MH3924A; test: Cytotoxicity against rat MH3924A cells assessed as inhibition of colony formation at 25 uM after 4 hrs; format: functional, cell-based
Method in brief: (§2)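 Colony forming assay in MH3924A and B16 cells. Cells were exposed to dye for 4 h (1–250 µM tested across dyes) and colonies were scored 8 days later. Colony formation is expressed as percent of untreated controls.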

[4] = system: B16; test: Cytotoxicity against mouse B16 cells assessed as inhibition of colony formation at 25 uM after 4 hrs; format: functional, cell-based; method in brief: as §2
[5] = system: MH3924A; test: Cellular uptake in rat MH3924A cells xenografted in nude Balc C nu/nu mouse by fluorescence imaging; format: ADME, cell-based; conditions: in vivo
Method in brief: (§3)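 Male Balb/c nu/nu nude mice (about 20 g) carrying subcutaneous MH3924A rat hepatoma (3–8 mm diameter). Dye given as an iv bolus via lateral tail vein, 500 lmol/kg; PBS-injected controls. Under ip ketamine/xylazine (1 mL/kg), open surgery with chest or abdominal incision. Cooled CCD imaging at 10 min, 1 h and 4 h, 60 s exposure, about 5 cm distance. Photon counts summed per equal-size region of interest (11.6 mm2) over 1 min.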

[6] = species: Mus musculus; test: Distribution in bladder of MH3924A hepatoma bearing nude Balc C nu/nu mouse by fluorescence imaging; format: ADME, organism-based, Urinary bladder; conditions: in vivo; method in brief: as §3
[7] = species: Mus musculus; test: Distribution in muscle of MH3924A hepatoma bearing nude Balc C nu/nu mouse by fluorescence imaging; format: ADME, organism-based, Muscle tissue; conditions: in vivo; method in brief: as §3
[8] = system: B16; test: Increase in fluorescence in mouse B16 cells after 24 hrs relative to control; format: functional, cell-based
Method in brief: (§4)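 Quantitative uptake assay: tumour cells incubated with dye for 24 h. Cell-associated fluorescence is expressed as percent increase over unlabelled tumour cells.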

[9] = system: MH3924A; test: Increase in fluorescence in rat MH3924A cells after 24 hrs relative to control; format: functional, cell-based; method in brief: as §4
[10] = species: Mus musculus; test: Distribution in lung of MH3924A hepatoma bearing nude Balc C nu/nu mouse by fluorescence imaging; format: ADME, organism-based; conditions: in vivo; method in brief: as §3

Row | Drug uptake [1] | Drug uptake [2] | Drug uptake [5] | Drug uptake [6] | Drug uptake [7] | Drug uptake [10] | SMILES | Activity [3] | Activity [4] | Drug uptake [8] [%] | Drug uptake [9] [%]
1 | Not Active | Not Active | – | – | – | – | NCCCNCCCCNC(=O)C[C@H](NC(=O)c1ccc(-c2c3ccc(=O)cc-3oc3cc(O)ccc23)c(C(=O)O)c1)C(=O)NCC(=O)NCC(N)=O | – | – | – | –
2 | Active | Active | – | – | – | – | Cc1cc2cc3cc(C)c(NC(=O)CC(N)C(=O)NCCCCNCCCN)cc3nc2cc1N (stereo not drawn) [ASPARTYL(ACRIDINE YELLOW G)SPERMIDINE] | Active | Active | – | –
3 | – | Active | Active | Active | Not Active | Not Active | CNc1ccccc1C(=O)NCCCCNCCCN | – | – | 19 | 16
